Experimental data reported in ChEMBL document CHEMBL4765453, “Phenanthrolinic analogs of quinolones show antibacterial activity against M. tuberculosis” (Eur J Med Chem, 2020).
≈ marks a conversion by molar mass, not a printed value.

Tests used:
[1] = system: Mycobacterium tuberculosis; test: Antitubercular activity against Mycobacterium tuberculosis H37Rv measured after 7 days by resazurin microtiter assay; assay type: functional; conditions: 168 h, time 7 day
Method in brief: (§1)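 Resazurin microtiter assay with two-fold drug dilutions in complete 7H9 broth. Exponential-phase cells are diluted to a final OD600 of 0.005 in 7H9 without Tween. Incubation is 7 days at 37°C, then 0.01% resazurin is added and plates are held 24 h more. MIC is the lowest concentration preventing the blue-to-pink change. Each MIC is determined three times in duplicate experiments.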

[2] = Solubility of compound in water; assay type: physicochemical; conditions: buffer
[3] = system: Mycolicibacterium smegmatis; test: Antibacterial activity against Mycobacterium smegmatis measured after 7 days by resazurin microtiter assay; assay type: functional; conditions: 168 h, time 7 day; method in brief: as §1
Mycolicibacterium aurum = test: Antibacterial activity against Mycobacterium aurum measured after 7 days by resazurin microtiter assay; assay type: functional; conditions: 168 h, time 7 day; method in brief: as §1
Mycobacterium marinum = test: Antibacterial activity against Mycobacterium marinum measured after 7 days by resazurin microtiter assay; assay type: functional; conditions: 168 h, time 7 day; method in brief: as §1
Pseudomonas aeruginosa = test: Antibacterial activity against Pseudomonas aeruginosa measured after 7 days by resazurin microtiter assay; assay type: functional; conditions: 168 h, time 7 day
Acinetobacter baumannii = test: Antibacterial activity against Acinetobacter baumannii measured after 7 days by resazurin microtiter assay; assay type: functional; conditions: 168 h, time 7 day
Klebsiella aerogenes = test: Antibacterial activity against Enterobacter aerogenes measured after 7 days by resazurin microtiter assay; assay type: functional; conditions: 168 h, time 7 day
Enterobacter cloacae = test: Antibacterial activity against Enterobacter cloacae measured after 7 days by resazurin microtiter assay; assay type: functional; conditions: 168 h, time 7 day
Staphylococcus aureus = test: Antibacterial activity against Staphylococcus aureus measured after 7 days by resazurin microtiter assay; assay type: functional; conditions: 168 h, time 7 day
Klebsiella pneumoniae = test: Antibacterial activity against Klebsiella pneumoniae measured after 7 days by resazurin microtiter assay; assay type: functional; conditions: 168 h, time 7 day
Vero = test: Cytotoxicity against African green monkey Vero cells assessed as reduction in cell viability measured after 24 to 48 hrs by Celltiter-glo assay; assay type: cell-based, Chlorocebus sabaeus
Method in brief: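 Vero cells are grown in DMEM with 10% FBS and seeded at 25000 cells/well. Compound is added at 1% final DMSO, with 24 and 48 h incubation. ATP is read by CellTiter-Glo luminescence. IC50 is the concentration giving a 50% drop in ATP signal versus the DMSO control.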

Macrophage = test: Cytotoxicity against human macrophages assessed as reduction in cell viability measured after 6 days by Celltiter-glo assay; assay type: cell-based; conditions: 144 h
Method in brief: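 Infected human macrophages, with or without drug, are incubated 6 days. Viability is checked by visual inspection and by CellTiter-Glo ATP luminescence.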

[4] = system: Mycobacterium tuberculosis; test: Antitubercular activity against Mycobacterium tuberculosis H37Rv infected in human macrophages assessed as intracellular bacterial load at 0.5 MIC measured after 6 days (reference value: 5.57 to 6.43 logCFU/ml); assay type: functional, Macrophage; conditions: time 6 day
[5] = system: Mycobacterium tuberculosis; test: Antitubercular activity against Mycobacterium tuberculosis H37Rv infected in human macrophages assessed as intracellular bacterial load at MIC measured after 6 days (reference value: 5.57 to 6.43 logCFU/ml); assay type: functional, Macrophage; conditions: time 6 day
[6] = system: Mycobacterium tuberculosis; test: Antitubercular activity against Mycobacterium tuberculosis H37Rv infected in human macrophages assessed as intracellular bacterial load at 2 times MIC measured after 6 days (reference value: 5.57 to 6.43 logCFU/ml); assay type: functional, Macrophage; conditions: time 6 day
[7] = system: Mycobacterium tuberculosis; test: Antitubercular activity against Mycobacterium tuberculosis H37Rv infected in human macrophages assessed as intracellular bacterial load at 4 times MIC measured after 6 days (reference value: 5.57 to 6.43 logCFU/ml); assay type: functional, Macrophage; conditions: time 6 day
[8] = system: Mycobacterium tuberculosis; test: Antitubercular activity against Mycobacterium tuberculosis XDR measured after 7 days by resazurin microtiter assay; assay type: functional; conditions: 168 h, time 7 day; method in brief: as §1

Q: Which results are given for `CCOC(=O)c1cn(CC)c2c(ccc3cccnc32)c1=O`?
A: MIC90 [1]: 170 µM (≈ 50.3 µg/mL); solubility [2]: Insoluble

Q: What does the source list for `CCn1cc(C(=O)O)c(=O)c2cc(Br)c3cccnc3c21`?
A: MIC90 [1]: 9.39 µM (≈ 3.26 µg/mL); solubility [2]: Insoluble

Q: With `O=C(O)c1c[nH]c2c(ccc3cccnc32)c1=O` as the molecule, how does the MIC90 [1] read?
A: 112 µM (≈ 27 µg/mL)

Q: What about the solubility [2] of the same molecule?
A: Insoluble

Q: Which MIC90 [1] does the source give for `CCOC(=O)c1cn(C)c2c(cc(Cl)c3cccnc32)c1=O` here?
A: 329 µM (≈ 104 µg/mL)

Q: What about the solubility [2] of the same molecule?
A: Insoluble

Q: For `CCOC(=O)c1cn(C)c2c(cc([N+](=O)[O-])c3cccnc32)c1=O`, which MIC90 [1] is on record?
A: 1.21 µM (≈ 0.396 µg/mL)

Q: And the MIC90 [3]?
A: > 100 µM

Q: And the MIC90 (Mycolicibacterium aurum)?
A: > 100 µM

Q: What about the MIC90 (Mycobacterium marinum) of the same molecule?
A: 0.15 µM (≈ 0.0491 µg/mL)

Q: And the MIC90 (Pseudomonas aeruginosa)?
A: > 100 µM

Q: What about the MIC90 (Acinetobacter baumannii) of the same molecule?
A: > 100 µM

Q: What about the MIC90 (Klebsiella aerogenes) of the same molecule?
A: 309 µM (≈ 101 µg/mL)

Q: What about the MIC90 (Enterobacter cloacae) of the same molecule?
A: > 275 µM

Q: What about the MIC90 (Staphylococcus aureus) of the same molecule?
A: > 275 µM

Q: And the MIC90 (Klebsiella pneumoniae)?
A: > 275 µM

Q: What about the IC50 (Vero; Chlorocebus sabaeus, Vero) of the same molecule?
A: > 50 mg/L

Q: What about the IC50 (Macrophage; Homo sapiens, Macrophage) of the same molecule?
A: > 50 mg/L

Q: And the Activity [4]?
A: 4.22 log10CFU/ml

Q: What about the Activity [5] of the same molecule?
A: 3.63 log10CFU/ml

Q: And the Activity [6]?
A: 3.45 log10CFU/ml

Q: What about the Activity [7] of the same molecule?
A: 3.06 log10CFU/ml

Q: What about the MIC90 [8] of the same molecule?
A: 1.21 µM (≈ 0.396 µg/mL)

Q: What about the solubility [2] of the same molecule?
A: Insoluble

Q: For `CCOC(=O)c1cn(CC)c2c(cc(N)c3cccnc32)c1=O`, which MIC90 [1] is on record?
A: 41.9 µM (≈ 13 µg/mL)

Q: What about the solubility [2] of the same molecule?
A: Insoluble

Q: For `CO[C@H]1/C=C/O[C@@]2(C)Oc3c(C)c(O)c4c(O)c(c(/C=N/N5CCN(C)CC5)c(O)c4c3C2=O)NC(=O)/C(C)=C\C=C\[C@H](C)[C@H](O)[C@@H](C)[C@@H](O)[C@@H](C)[C@H](OC(C)=O)[C@@H]1C` [RIFAMPIN], which MIC90 [1] is on record?
A: 0.76 µM (≈ 0.625 µg/mL)

Q: With `CCOC(=O)c1cn(CC)c2c(cc([N+](=O)[O-])c3cccnc32)c1=O` as the molecule, how does the MIC90 [1] read?
A: 4.99 µM (≈ 1.7 µg/mL)

Q: What about the MIC90 [3] of the same molecule?
A: > 100 µM

Q: What about the MIC90 (Mycolicibacterium aurum) of the same molecule?
A: > 100 µM

Q: And the MIC90 (Mycobacterium marinum)?
A: 0.61 µM (≈ 0.208 µg/mL)

Q: And the MIC90 (Pseudomonas aeruginosa)?
A: > 100 µM

Q: What about the MIC90 (Acinetobacter baumannii) of the same molecule?
A: > 100 µM

Q: And the MIC90 (Klebsiella aerogenes)?
A: 314 µM (≈ 107 µg/mL)

Q: And the MIC90 (Enterobacter cloacae)?
A: > 275 µM

Q: What about the MIC90 (Staphylococcus aureus) of the same molecule?
A: 19.6 µM (≈ 6.69 µg/mL)

Q: And the MIC90 (Klebsiella pneumoniae)?
A: > 275 µM

Q: What about the Activity (Vero; chlorocebus sabaeus, vero, time 24-48 hrs) of the same molecule?
A: Non-Toxic

Q: What about the Activity (Macrophage; human, macrophage, time 6 day) of the same molecule?
A: Non-Toxic

Q: What about the Activity [4] of the same molecule?
A: 4.42 log10CFU/ml

Q: And the Activity [5]?
A: 3.59 log10CFU/ml

Q: What about the Activity [6] of the same molecule?
A: 3.1 log10CFU/ml

Q: And the Activity [7]?
A: 3 log10CFU/ml

Q: What about the MIC90 [8] of the same molecule?
A: 4.99 µM (≈ 1.7 µg/mL)

Q: And the solubility [2]?
A: Insoluble

Q: With `CCOC(=O)c1c[nH]c2c(cc([N+](=O)[O-])c3cccnc32)c1=O` as the molecule, how does the MIC90 [1] read?
A: 329 µM (≈ 103 µg/mL)

Q: What about the solubility [2] of the same molecule?
A: Insoluble

Q: What does the source list for `CCn1cc(C(=O)NN)c(=O)c2cc([N+](=O)[O-])c3cccnc3c21`?
A: MIC90 [1]: 9.84 µM (≈ 3.22 µg/mL); solubility [2]: Insoluble

Q: For `COc1c(N2C[C@@H]3CCCN[C@@H]3C2)c(F)cc2c(=O)c(C(=O)O)cn(C3CC3)c12` [MOXIFLOXACIN], which MIC90 [1] is on record?
A: 0.77 µM (≈ 0.309 µg/mL)

Q: And the Activity [4]?
A: 4.02 log10CFU/ml

Q: What about the Activity [5] of the same molecule?
A: 3.77 log10CFU/ml

Q: And the Activity [6]?
A: 3.93 log10CFU/ml

Q: What about the Activity [7] of the same molecule?
A: 2.54 log10CFU/ml

Q: And the MIC90 [8]?
A: 6.16 µM (≈ 2.47 µg/mL)

Q: Which MIC90 [1] does the source give for `Cn1cc(C(=O)NN)c(=O)c2cc([N+](=O)[O-])c3cccnc3c21` here?
A: 20.8 µM (≈ 6.51 µg/mL)

Q: And the solubility [2]?
A: Insoluble

Q: Which results are given for `Cn1cc(C(N)=O)c(=O)c2cc([N+](=O)[O-])c3cccnc3c21`?
A: MIC90 [1]: 1.4 µM (≈ 0.418 µg/mL); solubility [2]: Insoluble

Q: Which MIC90 [1] does the source give for `NCC[C@H](O)C(=O)N[C@@H]1C[C@H](N)[C@@H](O[C@H]2O[C@H](CN)[C@@H](O)[C@H](O)[C@H]2O)[C@H](O)[C@H]1O[C@H]1O[C@H](CO)[C@@H](O)[C@H](N)[C@H]1O` [AMIKACIN] here?
A: 1.83 µM (≈ 1.07 µg/mL)

Q: What about the MIC90 [3] of the same molecule?
A: 0.46 µM (≈ 0.269 µg/mL)

Q: What about the MIC90 (Mycolicibacterium aurum) of the same molecule?
A: 1.83 µM (≈ 1.07 µg/mL)

Q: And the MIC90 (Mycobacterium marinum)?
A: 3.66 µM (≈ 2.14 µg/mL)

Q: And the MIC90 (Pseudomonas aeruginosa)?
A: 3.66 µM (≈ 2.14 µg/mL)

Q: And the MIC90 (Acinetobacter baumannii)?
A: 14.6 µM (≈ 8.57 µg/mL)

Q: For `CCn1cc(C(=O)Nc2ccccc2)c(=O)c2ccc3cccnc3c21`, which MIC90 [1] is on record?
A: 312 µM (≈ 107 µg/mL)

Q: What about the solubility [2] of the same molecule?
A: Insoluble
